Results published in publication PMC11608545 (International Journal of Nanomedicine, 2024).
In brackets after ≈: the same amount, converted by molar mass.

Legend:
PC-3 = assay: Antiproliferative activity, SRB assay; type: cell-based, human; conditions: for calculated selectivity index SI: IC50 MCF-10A / IC50 PC3
A-549 = assay: Antiproliferative activity, SRB assay; type: cell-based, human; conditions: for calculated selectivity index SI: IC50 MCF-10A / IC50 A-549
MDA-MB-468 = assay: Antiproliferative activity, SRB assay; type: cell-based, human; conditions: for calculated selectivity index SI: IC50 MCF-10A / IC50 MDA-MB-468; for IC50: MDA-MB-468, 72 h
MV4-11 = assay: Antiproliferative activity, MTT assay; type: cell-based, human; conditions: for calculated selectivity index SI: IC50 MCF-10A / IC50 MV4-11; for IC50: MV4-11, 72 h
MCF-7 = assay: Antiproliferative activity, SRB assay; type: cell-based, human; conditions: for calculated selectivity index SI: IC50 MCF-10A / IC50 MCF-7
MCF-10A = assay: cells; type: cell-based, human
[1] = background statement, no reference given, cited from earlier work
[2] = tested on: selected cancer cell lines (MV4-11, A549, PC-3, MDA-MB-468, MCF-7); assay: Antiproliferative activity, all studied cancer cell lines together; type: cell-based, human; conditions: read-out: IC50 values, range over all studied cancer cell lines; 72 h
In short: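 Cells were seeded 24 h before treatment at 0.5×10^4 (A549), 0.75×10^4 (MDA-MB-468, MCF-7) or 1×10^4 (PC-3, MV4-11) cells/well. They were exposed 72 h to test compound at 1–625 μM in medium; loaded nanocarrier was dosed by encapsulated conjugate. Read-out was MTT (MV4-11) or SRB (others). Triplicates, 3–5 independent runs; IC50 per run, mean ± SD.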

[3] = tested on: caspase-3/7 in MV4-11 cells; assay: Caspase-3/7 activity determination; type: cell-based, human; conditions: MV4-11, 24 h or 72 h, 1.5 × IC50
MDA-MB-468 cells = assay: Cell cycle analysis; type: cell-based, human; conditions: MDA-MB-468, 72 h, 1.5 × IC50
MV4-11 cells [4] = assay: Apoptosis determination by Annexin V staining; type: cell-based, human; conditions: MV4-11, 1.5 × IC50
MV4-11 cells [5] = assay: Cell cycle analysis; type: cell-based, human; conditions: MV4-11, 72 h, 1.5 × IC50
[6] = tested on: caspase-3/7 in MDA-MB-468 cells; assay: Caspase-3/7 activity determination; type: cell-based, human; conditions: MDA-MB-468, 24 h or 72 h, 1.5 × IC50
[7] = SRB, n.a. = not active in the range concentration (5–625 μM)

SMILES | calculated selectivity index SI (PC-3) | IC50 (PC-3; PC3, 72 h, SRB) [µM] | IC50 (A-549; A-549, 72 h, SRB) [µM] | calculated selectivity index SI (A-549) | calculated selectivity index SI (MDA-MB-468) | IC50 (MDA-MB-468; [7]) [µM] | calculated selectivity index SI (MV4-11) | IC50 (MV4-11; MTT) [µM] | calculated selectivity index SI (MCF-7) | IC50 (MCF-7; MCF-7, 72 h, SRB) [µM] | further results
CCCCCCCCCCCCCCCC(=O)OC[C@H](COP(=O)([O-])OCC[N+](C)(C)C)OC(=O)Cc1c(C)n(C(=O)c2ccc(Cl)cc2)c2ccc(OC)cc12 [PA-IND-PC, 1-palmitoyl-2-indomethacinoyl-sn-glycero-3-phosphocholine] | 1.33 | 233 ± 0.6 | 233 ± 108 | 1.33 | 1.10 | 281 ± 35.9 | 1.16 | 268 ± 34.3 | 1.12 | 276 ± 134 | –
CCCCCCCCCCCCCCCC(=O)O[C@H](COC(=O)Cc1c(C)n(C(=O)c2ccc(Cl)cc2)c2ccc(OC)cc12)COP(=O)([O-])OCC[N+](C)(C)C [IND-PA-PC, 1-indomethacinoyl-2-palmitoyl-sn-glycero-3-phosphocholine] | – | 563 ± 75.1 | 423 ± 84.1 | – | – | – | – | 430 ± 104 | – | 424 ± 14.4 | –
CCCCCCCCCCCCCCCCCC(=O)O[C@H](COC(=O)Cc1c(C)n(C(=O)c2ccc(Cl)cc2)c2ccc(OC)cc12)COP(=O)([O-])OCC[N+](C)(C)C [IND-SA-PC, 1-indomethacinoyl-2-stearoyl-sn-glycero-3-phosphocholine] | 1.46 | 209 ± 18.3 | 201 ± 23.5 | 1.51 | 1.42 | 214 ± 46.1 | 1.90 | 160 ± 59.7 | 1.33 | 230 ± 10.3 | –
COc1ccc2c(c1)c(CC(=O)O)c(C)n2C(=O)c1ccc(Cl)cc1 [IND, indomethacin, reference compound] | – | – | – | – | – | – | – | – | – | – | IC50 (PC-3; Homo sapiens, PC-3, 72 h): 160 ± 61.5 µM; IC50 (A-549; Homo sapiens, A549, 72 h): 121 ± 31.6 µM; IC50 (MDA-MB-468; Homo sapiens): 270 ± 56.3 µM; IC50 (MCF-10A; Homo sapiens, MCF-10A, 72 h): 191 ± 11.4 µM; IC50 (MV4-11; Homo sapiens): 204 ± 41.5 µM; Biopharmaceutical Classification System (BCS) class [1]: Class II; water solubility ([1]; pH7): 105.2 µg/mL (≈ 294 µM); IC50 (MCF-7; Homo sapiens, MCF7, 72 h): 187 ± 19.4 µM
CCCCCCCC/C=C\CCCCCCCC(=O)OC[C@H](COP(=O)([O-])OCC[N+](C)(C)C)OC(=O)Cc1c(C)n(C(=O)c2ccc(Cl)cc2)c2ccc(OC)cc12 [OA-IND-PC, 1-oleoyl-2-indomethacinoyl-sn-glycero-3-phosphocholine] | 1.75 | 58 ± 11.9 | 53.8 ± 1.2 | 1.89 | 1.80 | 56.4 ± 0.6 | 1.80 | 56.3 ± 0.8 | 1.70 | 59.8 ± 2.1 | IC50 [2]: 33.5 to 67.5 µM; caspase-3/7 activation [3]: strongly increased caspase activity in MV4-11 cells after 72 h; effect on cell cycle / cell death (MDA-MB-468 cells): stopped the cell cycle in the G0/G1 phase, but did not induce cell death; effect on number of apoptotic (AnV+/PI+) cells (MV4-11 cells [4]): slightly increased; effect on cell cycle / cell death (MV4-11 cells [5]): strongly induced cell death
CCCCCCCCCCCCCCCCCC(=O)OC[C@H](COP(=O)([O-])OCC[N+](C)(C)C)OC(=O)Cc1c(C)n(C(=O)c2ccc(Cl)cc2)c2ccc(OC)cc12 [SA-IND-PC, 1-stearoyl-2-indomethacinoyl-sn-glycero-3-phosphocholine] | 2.34 | 230 ± 15.8 | 243 ± 15.7 | 2.22 | 1.87 | 289 ± 12.2 | 1.64 | 329 ± 34.6 | 1.87 | 288 ± 22.2 | –
COc1ccc2c(c1)c(CC(=O)OC[C@@H](O)COP(=O)([O-])OCC[N+](C)(C)C)c(C)n2C(=O)c1ccc(Cl)cc1 [IND-LPC, 1-indomethacinoyl-2-hydroxy-sn-glycero-3-phosphocholine] | 0.48 | 14.4 ± 2.9 | 27.2 ± 4.9 | 0.25 | 2.56 | 2.7 ± 0.5 | 2.23 | 3.1 ± 0.5 | 0.87 | 7.9 ± 0.7 | caspase-3/7 activation [3]: higher level after 24 h than 72 h; effect on cell cycle / cell death (MDA-MB-468 cells): strongly induces breast cancer cell death; effect on number of apoptotic (AnV+/PI+) cells (MV4-11 cells [4]): slightly increased; fold lower IC50 than free IND (MDA-MB-468; MDA-MB-468): 100 fold; times more active against MDA-MB-468 than MCF-7 (MDA-MB-468; MDA-MB-468 vs MCF-7): 3 times; toxicity towards MCF-10A at the active doses (MCF-10A; at 3.1 μM and 2.7 μM): not toxic; fold lower IC50 than free IND (MV4-11; MV4-11): 66 fold; effect on cell cycle / cell death (MV4-11 cells [5]): strongly induced cell death; caspase-3/7 activation [6]: higher level after 24 h than 72 h
